Values after ≈ are worked out from the molar mass of the structure shown. Active and inactive are the calls of the source. The calls are words filed in the database; no cut-off is given here.
Assays:
[1] = target: DCN1-like protein 1/NEDD8-conjugating enzyme Ubc12 (Homo sapiens, UniProt Q96GG9); assay: Inhibition of biotinylated DCN1 (unknown origin) - AlexaFluor488 labelled UBE2M (unknown origin) protein-protein interaction after 1 hr by TR-FRET assay
BJ = assay: Cytotoxicity against human BJ cells assessed as cell growth inhibition after 72 hrs by Celltiter-Glo assay; type: cell-based
How it was run: (§1)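 Cells were seeded overnight at 37 °C, 5% CO2, at densities validated for logarithmic growth (BJ 1000 cells/well, HCC95 600 cells/well), then treated with ten 3-fold serial dilutions from DMSO stocks for 72 h. […] Fit on a semi-log plot; ≥3 technical and 2 biological replicates.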

HCC95 [2] = assay: Cytotoxicity against human HCC95 cells overexpressing DCN1 assessed as cell growth inhibition after 72 hrs by Celltiter-Glo assay; type: cell-based; settings: HCC95, 72 h; how it was run: as §1
HCC95 [3] = assay: Induction of ROS generation in human HCC95 cells at 30 uM after 5 hrs by H2DCFDA dye based fluorescence assay; type: functional, cell-based
How it was run: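 HCC95 cells were seeded at 25,000 cells/well and incubated overnight. They were PBS-washed, loaded with DCFDA for 45 min at 37 °C in the dark, washed twice, then exposed to compound in buffer for 5 h at 37 °C in the dark. Fluorescence was read at Ex/Em 485/535 nm.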

[4] = Half life in mouse microsomes at 0.8 uM; type: ADME, Microsome
How it was run: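 Oxidative metabolic stability in murine liver microsomes, drug at 0.8 µM. Half-life is reported as mean ± SD from at least one independent experiment run in triplicate.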

[5] = Kinetic aqueous solubility of compound at pH 7.4; type: physicochemical; settings: buffer, read-out: Kinetic_solubility
How it was run: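 Kinetic aqueous solubility was measured in pH 7.4 buffer. Values are reported as means ± standard deviation from at least one independent experiment run in triplicate.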

[6] = target: T1, DCN1-like protein 5 (Homo sapiens) (UniProt Q9BTE7); assay: Inhibition of DCN5 (unknown origin) assessed as decrease in DCN1-stimulated NEDD8 transfer from UBE2M to CUL2 at 60 uM after 10 sec by pulse-chase assay
T1 sequence (whole entry): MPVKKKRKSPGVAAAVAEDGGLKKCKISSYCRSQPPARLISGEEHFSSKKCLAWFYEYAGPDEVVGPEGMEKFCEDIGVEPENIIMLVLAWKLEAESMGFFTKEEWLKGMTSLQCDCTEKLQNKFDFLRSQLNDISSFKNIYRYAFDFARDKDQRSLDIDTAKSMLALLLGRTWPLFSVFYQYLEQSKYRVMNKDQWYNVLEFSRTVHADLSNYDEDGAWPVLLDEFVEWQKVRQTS

[7] = target: T2, DCN1-like protein 3 (Homo sapiens) (UniProt Q8IWE4); assay: Inhibition of DCN3 (unknown origin) assessed as decrease in DCN1-stimulated NEDD8 transfer from UBE2M to CUL2 at 120 uM after 10 sec by pulse-chase assay
T2 sequence (whole entry): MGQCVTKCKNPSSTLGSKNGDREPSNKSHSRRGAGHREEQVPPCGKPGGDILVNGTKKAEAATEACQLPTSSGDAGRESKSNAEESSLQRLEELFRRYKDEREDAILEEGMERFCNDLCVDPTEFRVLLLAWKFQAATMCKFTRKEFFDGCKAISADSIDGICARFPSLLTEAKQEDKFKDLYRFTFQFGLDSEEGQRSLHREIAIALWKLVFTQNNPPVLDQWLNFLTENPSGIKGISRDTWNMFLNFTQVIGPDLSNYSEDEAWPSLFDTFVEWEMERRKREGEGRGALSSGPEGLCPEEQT

[8] = target: DCN1-like protein 2 (Homo sapiens) (UniProt Q6PH85); assay: Inhibition of DCN2 (unknown origin) assessed as decrease in DCN1-stimulated NEDD8 transfer from UBE2M to CUL2 at 10 uM after 10 sec by pulse-chase assay
[9] = target: T3, DCN1-like protein 4 (Homo sapiens) (UniProt Q92564); assay: Inhibition of DCN4 (unknown origin) assessed as decrease in DCN1-stimulated NEDD8 transfer from UBE2M to CUL2 at 60 uM after 10 sec by pulse-chase assay
T3 sequence (whole entry): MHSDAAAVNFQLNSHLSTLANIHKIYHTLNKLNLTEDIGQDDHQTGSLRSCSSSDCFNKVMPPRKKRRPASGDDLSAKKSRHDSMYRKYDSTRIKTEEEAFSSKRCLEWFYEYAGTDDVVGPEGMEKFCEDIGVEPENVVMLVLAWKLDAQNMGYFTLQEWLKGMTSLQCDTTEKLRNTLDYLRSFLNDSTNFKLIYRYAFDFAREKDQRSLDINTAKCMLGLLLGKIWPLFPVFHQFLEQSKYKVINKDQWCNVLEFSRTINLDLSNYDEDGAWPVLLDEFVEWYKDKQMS

Chain of DCN1-like protein 1/NEDD8-conjugating enzyme Ubc12 (Q96GG9 whole entry): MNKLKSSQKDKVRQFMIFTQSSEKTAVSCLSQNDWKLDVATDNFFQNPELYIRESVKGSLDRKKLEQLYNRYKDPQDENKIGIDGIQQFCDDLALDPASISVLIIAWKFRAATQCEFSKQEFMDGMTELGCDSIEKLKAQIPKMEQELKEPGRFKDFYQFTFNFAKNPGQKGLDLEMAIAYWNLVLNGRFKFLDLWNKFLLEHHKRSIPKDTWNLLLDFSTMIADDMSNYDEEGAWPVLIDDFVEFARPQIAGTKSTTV
Chain of DCN1-like protein 1/NEDD8-conjugating enzyme Ubc12 (P61081 whole entry, further chain): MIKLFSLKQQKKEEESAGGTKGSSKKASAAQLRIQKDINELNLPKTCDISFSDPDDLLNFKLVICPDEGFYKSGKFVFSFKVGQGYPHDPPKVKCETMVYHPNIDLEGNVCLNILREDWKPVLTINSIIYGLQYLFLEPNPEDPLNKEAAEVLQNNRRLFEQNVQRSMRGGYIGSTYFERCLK
Chain of DCN1-like protein 2 (Homo sapiens) (Q6PH85 whole entry): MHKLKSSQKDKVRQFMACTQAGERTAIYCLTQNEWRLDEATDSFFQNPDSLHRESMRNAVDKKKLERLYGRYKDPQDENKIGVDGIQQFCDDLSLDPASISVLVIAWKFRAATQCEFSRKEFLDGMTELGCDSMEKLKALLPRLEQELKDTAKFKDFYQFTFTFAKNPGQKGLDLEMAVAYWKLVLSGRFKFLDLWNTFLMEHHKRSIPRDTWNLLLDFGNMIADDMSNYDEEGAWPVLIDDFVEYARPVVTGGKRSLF

SMILES: Cc1cccc(C(=O)N[C@@H]2C(=O)Nc3c(c(C)nn3-c3ccccn3)[C@@H]2c2ccc(F)cc2)c1
- IC50 [1]: > 15 µM

SMILES: CCN1C(=O)[C@@H](NC(=O)c2cccc(C)c2)[C@@H](c2ccc(F)cc2)c2c(C)nn(C3CCCC3)c21
- IC50 [1]: 0.8 µM

SMILES: Cc1cccc(C(=O)N[C@@H]2C(=O)Nc3c(c(C)nn3-c3ccccc3)[C@@H]2c2cccc(F)c2)c1
- IC50 [1]: 7.1 µM

SMILES: Cc1ccc(C(=O)N[C@@H]2C(=O)Nc3c(c(C)nn3-c3ccccc3)[C@@H]2c2ccc(F)cc2)cc1
- IC50 [1]: > 15 µM

SMILES: Cc1cccc(C(=O)N[C@@H]2C(=O)N(C(C)C)c3c(c(C)nn3-c3ccccc3)[C@@H]2c2ccc(F)cc2)c1
- IC50 [1]: 4.1 µM

SMILES: Cc1nn(-c2ccccc2)c2c1[C@H](c1ccc(F)cc1)[C@H](NC(=O)c1cccc(I)c1)C(=O)N2
- IC50 [1]: 7.1 µM

SMILES: Cc1cccc(C(=O)N[C@@H]2C(=O)Nc3c(c(C)nn3Cc3ccccc3)[C@@H]2c2ccc(F)cc2)c1
- IC50 [1]: > 15 µM

SMILES: Cc1cccc(C(=O)N[C@@H]2C(=O)Nc3c(c(C)nn3-c3ccccc3)[C@@H]2Cc2ccccc2)c1
- IC50 [1]: 3 µM

SMILES: Cc1cccc(C(=O)N[C@@H]2C(=O)Nc3n[nH]c(C)c3[C@@H]2c2ccc(F)cc2)c1
- IC50 [1]: > 15 µM

SMILES: CCCN1C(=O)[C@@H](NC(=O)c2cccc(C)c2)[C@@H](c2ccc(F)cc2)c2c1nn(CCC)c2C
- EC50 (BJ): > 25 µM
- EC50 (HCC95 [2]): > 25 µM

SMILES: Cc1cccc(C(=O)N[C@@H]2C(=O)Nc3c(c(C)nn3-c3ccccc3)[C@@H]2C2CCCCC2)c1
- IC50 [1]: 1.3 µM

SMILES: Cc1cncc(C(=O)N[C@@H]2C(=O)Nc3c(c(C)nn3-c3ccccc3)[C@@H]2c2ccc(F)cc2)c1
- IC50 [1]: > 15 µM

SMILES: Cc1cccc(C(=O)N[C@@H]2C(=O)Nc3c(c(C)nn3-c3ccccc3)[C@@H]2c2ccccc2)c1
- IC50 [1]: 4 µM

SMILES: Cc1cccc(C(=O)N[C@@H]2C(=O)N(C)c3c(c(C)nn3C(C)(C)C)[C@@H]2c2ccc(F)cc2)c1
- IC50 [1]: 2.3 µM

SMILES: CCC[C@H]1c2c(C)nn(-c3ccccc3)c2NC(=O)[C@H]1NC(=O)c1cccc(C)c1
- IC50 [1]: 3.1 µM

SMILES: Cc1nn(-c2ccccc2)c2c1[C@H](c1ccc(F)cc1)[C@H](NC(=O)c1ccccc1)C(=O)N2
- IC50 [1]: 13 µM

SMILES: CC(=O)N1C(=O)[C@@H](NC(=O)c2cccc(C)c2)[C@@H](c2ccc(F)cc2)c2c(C)nn(-c3ccccc3)c21
- IC50 [1]: 5.6 µM

SMILES: Cc1nn(-c2ccccc2)c2c1[C@H](c1ccc(F)cc1)[C@H](NC(=O)c1cccc(C(C)(C)C)c1)C(=O)N2
- IC50 [1]: > 15 µM

SMILES: Cc1cccc(C(=O)N[C@@H]2C(=O)Nc3c(c(C)nn3-c3ccccc3)[C@@H]2c2ccc(F)nc2)c1
- IC50 [1]: 3.5 µM

SMILES: CCOC1=Nc2c(c(C)nn2-c2ccccc2)[C@H](c2ccc(F)cc2)[C@@H]1NC(=O)c1cccc(C)c1
- EC50 (BJ): > 25 µM
- EC50 (HCC95 [2]): > 25 µM

SMILES: Cc1ccccc1C(=O)N[C@@H]1C(=O)Nc2c(c(C)nn2-c2ccccc2)[C@@H]1c1ccc(F)cc1
- IC50 [1]: > 15 µM

SMILES: Cc1cccc(C(=O)N[C@@H]2C(=O)Nc3c(c(C)nn3C3CC3)[C@@H]2c2ccc(F)cc2)c1
- IC50 [1]: 2 µM

SMILES: Cc1cccc(C(=O)N[C@@H]2C(=O)Nc3c(c(C)nn3-c3ccccc3)[C@@H]2c2cccnc2)c1
- IC50 [1]: > 15 µM

SMILES: CC(=O)CN1C(=O)[C@@H](NC(=O)c2cccc(C)c2)[C@@H](c2ccc(F)cc2)c2c(C)nn(-c3ccccc3)c21
- IC50 [1]: 7.1 µM

SMILES: Cc1nn(-c2ccccc2)c2c1[C@H](c1ccc(F)cc1)[C@H](NC(=O)c1ccc(Cl)c(Cl)c1)C(=O)N2
- IC50 [1]: > 15 µM

SMILES: CCCn1nc(C)c2c1NC(=O)[C@@H](NC(=O)c1cccc(C)c1)[C@H]2c1ccc(F)cc1
- IC50 [1]: 1.2 µM

SMILES: Cc1cccc(C(=O)N[C@@H]2C(=O)Nc3c(c(C)nn3C(C)(C)C)[C@@H]2c2ccc(F)cc2)c1
- IC50 [1]: 0.5 µM

SMILES: CCCCN1CCC(N(Cc2ccccc2)C(=O)Nc2ccc(Cl)c(Cl)c2)CC1
- Activity (HCC95 [3]): inactive

SMILES: CCCn1nc(C)c2c1N(CC)C(=O)[C@@H](NC(=O)c1cccc(C)c1)[C@H]2c1ccc(F)cc1 (racemic)
- half-life at 0.8 µM [4]: < 6 min
- EC50 (BJ): > 25 µM
- solubility kinetic [5]: 10.9 µM (≈ 4.89 µg/mL)
- EC50 (HCC95 [2]): > 25 µM
- IC50 [1]: 0.2 µM

SMILES: Cc1cccc(C(=O)N[C@H]2C(=O)Nc3c(c(C)nn3-c3ccccc3)[C@@H]2c2ccc(F)cc2)c1 (racemic)
- EC50 (BJ): > 25 µM
- EC50 (HCC95 [2]): > 25 µM
- Activity (HCC95 [3]): inactive

SMILES: Cc1cccc(C(=O)N[C@@H]2C(=O)Nc3c(c(C)nn3C3CCCC3)[C@@H]2c2ccc(F)cc2)c1 (racemic)
- half-life at 0.8 µM [4]: 30 min
- EC50 (BJ): > 25 µM
- solubility kinetic [5]: 17.1 µM (≈ 7.64 µg/mL)
- EC50 (HCC95 [2]): > 25 µM
- IC50 [1]: 0.3 µM

SMILES: Cc1cccc(C(=O)N[C@@H]2C(=O)Nc3c(c(C)nn3-c3ccccc3)[C@@H]2c2ccc(F)cc2)c1 (racemic)
- half-life at 0.8 µM [4]: 66 min
- EC50 (BJ): > 25 µM
- solubility kinetic [5]: 5.5 µM (≈ 2.5 µg/mL)
- EC50 (HCC95 [2]): > 25 µM
- IC50 [1]: 1.4 µM

SMILES: CCn1nc(C)c2c1NC(=O)[C@@H](NC(=O)c1cccc(C)c1)[C@H]2c1ccc(F)cc1 (racemic)
- half-life at 0.8 µM [4]: 36 min
- EC50 (BJ): > 25 µM
- solubility kinetic [5]: 92.8 µM (≈ 37.7 µg/mL)
- EC50 (HCC95 [2]): > 25 µM

SMILES: CCN1C(=O)[C@@H](NC(=O)c2cccc(C)c2)[C@@H](c2ccc(F)cc2)c2c(C)nn(C3CC3)c21 (racemic)
- half-life at 0.8 µM [4]: < 6 min
- EC50 (BJ): > 25 µM
- solubility kinetic [5]: 46.1 µM (≈ 20.6 µg/mL)
- EC50 (HCC95 [2]): > 25 µM
- IC50 [1]: 0.2 µM

SMILES: CCN1C(=O)[C@@H](NC(=O)c2cccc(C)c2)[C@@H](c2ccc(F)cc2)c2c(C)nn(-c3ccccc3)c21 (relative stereo)
- inhibition [6]: inactive
- inhibition [7]: inactive
- inhibition [8]: Active
- EC50 (BJ): > 25 µM
- inhibition [9]: inactive
- EC50 (HCC95 [2]): > 25 µM
- Activity (HCC95 [3]): inactive

SMILES: Cc1ccc([C@H]2c3c(C)nn(-c4ccccc4)c3NC(=O)[C@H]2NC(=O)c2cccc(C)c2)cc1 (relative stereo)
- half-life at 0.8 µM [4]: 18 min
- EC50 (BJ): > 25 µM
- solubility kinetic [5]: 1.1 µM (≈ 0.496 µg/mL)
- EC50 (HCC95 [2]): > 25 µM
- IC50 [1]: 5.1 µM

SMILES: CCC(C)n1nc(C)c2c1NC(=O)[C@@H](NC(=O)c1cccc(C)c1)[C@H]2c1ccc(F)cc1 (stereo in doubt; 22a)
- IC50 [1]: 0.7 µM

SMILES: CCC(C)n1nc(C)c2c1NC(=O)[C@@H](NC(=O)c1cccc(C)c1)[C@H]2c1ccc(F)cc1 (stereo in doubt; 22b)
- IC50 [1]: 0.6 µM

Reference: ChEMBL document CHEMBL4376818, “Discovery of Novel Pyrazolo-pyridone DCN1 Inhibitors Controlling Cullin Neddylation” (J Med Chem, 2019)
